A short description of assay [1]: Antiproliferative activity against human H460 cells after 72 hrs by MTT assay. It is filed as functional, cell-based. The following applies: NCI-H460, 72 h. In a few lines:
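Tumour cells were grown as monolayers in DMEM with 10 % FBS, 2 mM L-glutamine, penicillin and streptomycin at 37 °C under 5 % CO₂. They were seeded at 3×10^4 cells/mL (HCT 116, H460) or 5×10^4 cells/mL (MCF-7). Tenfold dilutions from 10^-8 to 10^-4 M were applied for 72 h, followed by MTT read at 570 nm. IC50 came from linear regression of percentage growth; at least two experiments, quadruplicate points.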
(In general: Tetrazolium assays rely on reduction of a dye to a coloured formazan, in cell work by metabolically active cells.)

Assay [2] in a line: Binding affinity to duplex calf thymus DNA assessed as change in melting temperature at drug/DNA ratio of 0.5 by spectrophotometric analysis. The procedure, abridged:
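Calf-thymus DNA at 20 μM was heated with or without compound at 10 or 20 μM (drug/base-pair ratio 0.5 or 1) in BPE buffer (6 mM Na₂HPO₄, 2 mM NaH₂PO₄, 1 mM EDTA, pH 7.1). A260 was read every minute from 20 to 100 °C, rising 1 °C per min, and ΔTm was derived.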

Assay [3] can be described thus: Antiproliferative activity against human MCF7 cells after 72 hrs by MTT assay. It is filed as functional, cell-based. The following applies: MCF7, 72 h. In a few lines:
(§1)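 Tumour cells were grown as monolayers in DMEM with 10 % FBS, 2 mM L-glutamine, penicillin and streptomycin at 37 °C under 5 % CO₂. Tenfold dilutions from 10^-8 to 10^-4 M were applied for 72 h, followed by MTT read at 570 nm. IC50 came from linear regression of percentage growth; at least two experiments, quadruplicate points.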

A short description of assay [4]: Antiproliferative activity against human HCT116 cells after 72 hrs by MTT assay. The settings on record: HCT-116, 72 h. It is filed as functional, cell-based. The procedure, abridged:
as §1

In assay [5] the target is T1, DNA topoisomerase 1 (Homo sapiens) (UniProt P11387).
T1 sequence (whole entry): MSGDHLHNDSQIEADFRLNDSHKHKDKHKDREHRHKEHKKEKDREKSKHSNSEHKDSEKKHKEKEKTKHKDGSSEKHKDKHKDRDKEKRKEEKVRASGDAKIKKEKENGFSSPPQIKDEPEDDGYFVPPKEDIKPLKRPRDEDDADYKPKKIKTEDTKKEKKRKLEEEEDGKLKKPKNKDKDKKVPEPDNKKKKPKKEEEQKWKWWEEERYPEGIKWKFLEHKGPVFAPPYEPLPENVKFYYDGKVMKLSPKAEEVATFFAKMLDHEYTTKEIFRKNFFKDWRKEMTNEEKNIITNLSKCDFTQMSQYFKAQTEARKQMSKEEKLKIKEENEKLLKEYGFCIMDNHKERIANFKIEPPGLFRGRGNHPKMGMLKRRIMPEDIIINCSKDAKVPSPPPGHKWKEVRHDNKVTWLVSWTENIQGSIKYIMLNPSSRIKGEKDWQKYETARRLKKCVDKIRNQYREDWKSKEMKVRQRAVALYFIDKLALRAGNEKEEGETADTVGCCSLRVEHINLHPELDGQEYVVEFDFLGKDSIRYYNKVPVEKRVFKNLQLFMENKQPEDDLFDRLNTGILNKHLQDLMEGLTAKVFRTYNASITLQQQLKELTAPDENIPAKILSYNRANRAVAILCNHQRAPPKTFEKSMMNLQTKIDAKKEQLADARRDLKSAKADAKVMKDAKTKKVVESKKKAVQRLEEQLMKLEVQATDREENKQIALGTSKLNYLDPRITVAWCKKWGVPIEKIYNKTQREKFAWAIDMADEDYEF
Description: Poison activity at human DNA topoisomerase 1 assessed as increase in intensity of nicked form of DNA at 100 uM using pUC19 supercoiled plasmid DNA as substrate preincubated for 15 mins followed by DNA topoisomerase 1 addition measured after 30 mins by agarose gel electrophoresis. The procedure, abridged: (§2)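 Supercoiled pUC19 plasmid was treated with human topoisomerase I, alone or with compound, and topoisomers were resolved by agarose gel electrophoresis. Poisoning, seen as nicked plasmid, was assessed on ethidium bromide-containing agarose gels at up to 100 μM compound.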

Assay [6] in a line: Binding affinity to duplex calf thymus DNA assessed as hypsochromic shift at 20 uM by UV/visible spectroscopic analysis. In a few lines:
(§3)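 Compound at 20 μM in BPE buffer (pH 7.1) was titrated with calf-thymus DNA at 1–140 μM in a 10 mm quartz cuvette. Spectra were recorded from 240 to 480 nm against a reference cuvette holding DNA at the same concentration.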

Assay [7] is described as follows: Binding affinity to 0.5 to 480 uM of duplex […] (unknown origin) at 0.5 to 540 uM by fluorescence spectroscopic analysis. In a few lines: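 Fluorescent compounds at 10 μM in BPE buffer (pH 7.1) were measured with and without rising calf-thymus DNA. Emission was scanned from 400 to 700 nm. K_sv was taken as the slope of the Stern–Volmer plot F₀/F = 1 + K_sv[ct-DNA].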

The nature of assay [8]: Binding affinity to duplex calf thymus DNA assessed as change in melting temperature at drug/DNA ratio of 0.1 by spectrophotometric analysis.
The nature of assay [9]: Binding affinity to duplex calf thymus DNA assessed as induction of negative circular dichroic signal at 1 to 60 uM by circular dichroism analysis. In a few lines:
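Calf-thymus DNA at 50 μM was incubated in BPE buffer with or without compound at 1, 5, 10, 20, 30, 40, 50 and 60 μM. CD spectra were recorded from 480 to 230 nm in a 10 mm cell at 20 °C. The compound alone at 60 μM was checked for intrinsic CD.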

A short description of assay [10]: Binding affinity to duplex calf thymus DNA assessed as bathochromic shift at 20 uM by UV/visible spectroscopic analysis. The procedure, abridged:
as §3

Assay [11] in a line: Binding affinity to duplex calf thymus DNA assessed as change in melting temperature at drug/DNA ratio of 0.05 by spectrophotometric analysis.
For assay [12], the system named is Escherichia coli. Kind of assay: Binding affinity to negatively supercoiled pUC19 DNA assessed as DNA intercalation by measuring generation of positively supercoiled DNA up to 50 uM preincubated for 15 mins followed by human DNA topoisomerase 1 addition measured after 30 mins by agarose gel electrophoresis. In a few lines: as §2
Assay [13] is described as follows: Binding affinity to radiolabeled 265bp DNA (unknown origin) at 0.5 to 50 uM by DNase 1 footprinting analysis.
A short description of assay [14]: Antiproliferative activity against human shGFP-fused HMLE cells after 72 hrs by MTT assay. Format: cell-based. The procedure, abridged: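 HMLE-shGFP cells were kept in a 1:1 mix of DMEM + 10 % FBS with insulin, hydrocortisone and HuMEC medium at 37 °C, 5 % CO₂. Agents were given as tenfold dilutions from 10^-8 to 10^-4 M for 72 h, then MTT absorbance was read at 570 nm. IC50 was interpolated by linear regression of percentage growth; at least two experiments, each point in quadruplicate.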

Assay [15] in a line: Binding affinity to duplex calf thymus DNA assessed as change in melting temperature at drug/DNA ratio of 0.25 by spectrophotometric analysis.

The structures appear in SMILES notation. The source made the active and inactive calls. The rule behind the calls is not given here. A value given as a limit tells only on which side of the number the result lay.

This note sets out measurements from ChEMBL document CHEMBL3865821, “Amino substituted benzimidazo[1,2-a]quinolines: Antiproliferative potency, 3D QSAR study and DNA binding properties” (Eur J Med Chem, 2016).

The term ΔTm denotes the change in melting temperature against a reference sample.

`N#Cc1c(N2CCCC2)c2ccc(N3CCCC3)cc2n2c1nc1ccccc12`: the IC50 was 12000 nM in assay [1] (read-out: IC50); 12000 nM in [1] (read-out: pIC50 (converted)); 2000 nM in [3] (read-out: IC50); 2000 nM in assay [3] (read-out: pIC50 (converted)); 2000 nM in assay [4] (read-out: IC50); 2000 nM in assay [4] (read-out: pIC50 (converted)). Also, in [2], the ΔTm worked out at 0.6 °C. Besides, in assay [5], the outcome was Active.
In the case of `C[N+]1(C)CCN(c2ccc3c(N4CC[N+](C)(C)CC4)c(C#N)c4nc5ccccc5n4c3c2)CC1`, the outcome in [6], in assay [7], in assay [9], in [10] and in assay [13] was Active. Moreover, the ΔTm in [8] was 20.7 °C; in [11], 2.1 °C. The IC50 in assay [1] (read-out: IC50) was > 100000 nM; in [1] (read-out: pIC50 (converted)) it was 500000 nM; in [3] (read-out: IC50), > 100000 nM; in [3] (read-out: pIC50 (converted)), 500000 nM; in assay [4] (read-out: IC50), > 100000 nM; in assay [4] (read-out: pIC50 (converted)), > 100000 nM. For the same compound, the inhibition entry in [12] is “Active”.
As for `CC1CN(c2ccc3cc(C#N)c4nc5ccccc5n4c3c2)CC(C)N1` (stereo not drawn), the IC50 is 500 nM in assay [1] (read-out: IC50); 500 nM in assay [1] (read-out: pIC50 (converted)); 600 nM in assay [3] (read-out: IC50); 600 nM in [3] (read-out: pIC50 (converted)); 300 nM in assay [4] (read-out: IC50); 300 nM in [4] (read-out: pIC50 (converted)). Further, the IC50 in assay [14] was determined as 200 nM. Moreover, in assay [2], the ΔTm was found to be 0 °C.
As for `N#Cc1c(N2CCNCC2)c2ccc(N3CCNCC3)cc2n2c1nc1ccccc12`, the outcome in assay [6], in assay [7], in [9], in assay [10] and in [13] was Active. Besides, the thermal shift (ΔTm) worked out at 5.1 °C in assay [8], 20.1 °C in [2] and 15.9 °C in assay [15]. Further, the IC50 in [1] (read-out: IC50) is 4000 nM; in assay [1] (read-out: pIC50 (converted)), 4000 nM; in assay [3] (read-out: IC50), 1000 nM; in [3] (read-out: pIC50 (converted)), 1000 nM; in assay [4] (read-out: IC50) it was 1500 nM; in assay [4] (read-out: pIC50 (converted)), 1500 nM. The IC50 in [14] came to 2000 nM. In addition, the inhibition result in assay [12] was “Active”.
Regarding `CNc1ccc2c(NC)c(C#N)c3nc4ccccc4n3c2c1`, the IC50 in assay [1] (read-out: IC50) was ≥ 100000 nM; in assay [1] (read-out: pIC50 (converted)), 100000 nM; in assay [3] (read-out: IC50), 2000 nM; in [3] (read-out: pIC50 (converted)) it was 2000 nM; in assay [4] (read-out: IC50), 7000 nM; in assay [4] (read-out: pIC50 (converted)) it was 7000 nM. Also, the ΔTm in [2] was 1.2 °C.
